ChEMBL document CHEMBL1122607, “Heterocyclic analogues of chlorcyclizine with potent hypolipidemic activity” (J Med Chem, 1984)

Test system: Rattus norvegicus
Test: Hypolipidemic activity was measured as reduction in rat serum triglyceride after oral administration in male Wistar rats at 50 mg / (kg day)
Format: functional
Conditions: not given
Method in brief: (§1)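 Cholesterol-fed rats given the test compound orally by gavage on the last 3 days, with controls receiving vehicle (0.5% tragacanth mucilage). After overnight starvation, rats were killed under CO2 3 h after the last dose and bled by cardiac puncture. Serum cholesterol and triglyceride were measured by autoanalyzer and expressed as percentage reduction from control levels, with Student's t test.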

| Compound | Reduction [%] |
| --- | --- |
| CN1CCN(C(c2ccccc2)c2ccns2)CC1 (stereo not given) | 13 |
| CN1CCN(C(c2ccc(Cl)cc2)c2ccns2)CC1 (stereo not given) | 38 |
| COc1ccccc1C(c1cc(C)ns1)N1CCN(C)CC1 (stereo not given) | 17 |
| Cc1cc(C(c2ccc(C(C)C)cc2)N2CCN(C)CC2)sn1 (stereo not given) | 72 |
| CCCCc1ccc(C(c2cc(C)ns2)N2CCN(C)CC2)cc1 (stereo not given) | 25 |

Test system: Rattus norvegicus
Test: Hypolipidemic activity was measured as reduction in rat serum cholesterol after oral administration in male Wistar rats at 100 mg/(kg day)
Format: functional
Conditions: not given
Method in brief: as §1

| Compound | Reduction [%] |
| --- | --- |
| Cc1noc(C)c1C(=C1CCN(C)CC1)c1ccc(C(C)C)cc1 | 82 |
| Cc1cc(C(=C2CCN(C)CC2)c2ccc(C(C)C)cc2)sn1 | 83 |
| CN1CCN(C(c2ccc(Cl)cc2)c2ccns2)CC1 (stereo not given) | 38 |
| CC(C)c1ccccc1C(c1ccns1)N1CCN(C)CC1 (stereo not given) | 77 |
| Cc1cc(C(c2ccc(C(C)C)cc2)N2CCN(C)CC2)sn1 (stereo not given) | 63 |

Test system: Rattus norvegicus
Test: Hypolipidemic activity was measured as reduction in rat serum triglyceride after oral administration in male Wistar rats at 30 mg / (kg day)
Format: functional
Conditions: not given
Method in brief: as §1

| Compound | Reduction [%] |
| --- | --- |
| Cc1noc(C)c1C(=C1CCN(C)CC1)c1ccc(C(C)C)cc1 | 93 |
| Cc1cc(C(=C2CCN(C)CC2)c2ccc(C(C)C)cc2)sn1 | 76 |
| CC(C)c1ccccc1C(c1ccns1)N1CCN(C)CC1 (stereo not given) | 36 |

Test system: Rattus norvegicus
Test: Hypolipidemic activity was measured as reduction in rat serum cholesterol after oral administration in male Wistar rats at 1 mg / (kg day)
Format: functional
Conditions: not given
Method in brief: as §1

| Compound | Reduction [%] |
| --- | --- |
| Cc1noc(C)c1C(=C1CCN(C)CC1)c1ccc(C(C)C)cc1 | 31 |
| Cc1cc(C(=C2CCN(C)CC2)c2ccc(C(C)C)cc2)sn1 | 19 |

Test system: Rattus norvegicus
Test: Hypolipidemic activity was measured as reduction in rat serum triglyceride after oral administration in male Wistar rats at 10 mg / (kg day)
Format: functional
Conditions: not given
Method in brief: as §1

| Compound | Reduction [%] |
| --- | --- |
| Cc1noc(C)c1C(=C1CCN(C)CC1)c1ccc(C(C)C)cc1 | 78 |
| Cc1cc(C(=C2CCN(C)CC2)c2ccc(C(C)C)cc2)sn1 | 34 |
| CC(C)c1ccccc1C(c1ccns1)N1CCN(C)CC1 (stereo not given) | 31 |

Test system: Rattus norvegicus
Test: Hypolipidemic activity was measured as reduction in rat serum triglyceride after oral administration in male Wistar rats at 200 mg / (kg day)
Format: functional
Conditions: not given
Method in brief: as §1

| Compound | Reduction [%] |
| --- | --- |
| CN1CCN(C(c2ccccc2)c2ccns2)CC1 (stereo not given) | 46 |
| CN1CCN(C(c2ccc(Cl)cc2)c2ccns2)CC1 (stereo not given) | 37 |
| COc1ccccc1C(c1cc(C)ns1)N1CCN(C)CC1 (stereo not given) | 78 |
| CCCCc1ccc(C(c2cc(C)ns2)N2CCN(C)CC2)cc1 (stereo not given) | 66 |

Test system: Rattus norvegicus
Test: Hypolipidemic activity was measured as reduction in rat serum triglyceride after oral administration in male Wistar rats at 3 mg / (kg day)
Format: functional
Conditions: not given
Method in brief: as §1

| Compound | Reduction [%] |
| --- | --- |
| Cc1noc(C)c1C(=C1CCN(C)CC1)c1ccc(C(C)C)cc1 | 43 |
| Cc1cc(C(=C2CCN(C)CC2)c2ccc(C(C)C)cc2)sn1 | 37 |
| CC(C)c1ccccc1C(c1ccns1)N1CCN(C)CC1 (stereo not given) | 14 |

Test system: Rattus norvegicus
Test: Minimum effective dose (MED) is the dose (mg/kg)that cause significant reduction in serum cholesterol of 30% compared to concurrent controls.
Format: functional
Design: unit: mg/kg
Conditions: not given
Method in brief: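 MED was calculated from the log dose/response curve as the dose giving a statistically significant 30% fall in serum cholesterol versus concurrent controls. Measured in the 3-day oral cholesterol-fed rat screen, or in a 2-week test: groups of eight young male Wistar rats on cholesterol/cholic acid-supplemented or normal diet, dosed orally by gavage daily for 14 days, vehicle 0.5% tragacanth mucilage.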

| Compound | MED |
| --- | --- |
| Cc1noc(C)c1C(=C1CCN(C)CC1)c1ccc(C(C)C)cc1 | 1 |
| Cc1cc(C(=C2CCN(C)CC2)c2ccc(C(C)C)cc2)sn1 | 6 |
| CN1CCN(C(c2ccc(Cl)cc2)c2ccns2)CC1 (stereo not given) | 84 |
| CC(C)c1ccccc1C(c1ccns1)N1CCN(C)CC1 (stereo not given) | 10 |
| Cc1cc(C(c2ccc(C(C)C)cc2)N2CCN(C)CC2)sn1 (stereo not given) | 9 |

Test system: Rattus norvegicus
Test: Hypolipidemic activity was measured as reduction in rat serum cholesterol after oral administration in male Wistar rats at 3 mg / (kg day)
Format: functional
Conditions: not given
Method in brief: as §1

| Compound | Reduction [%] |
| --- | --- |
| Cc1noc(C)c1C(=C1CCN(C)CC1)c1ccc(C(C)C)cc1 | 58 |
| Cc1cc(C(=C2CCN(C)CC2)c2ccc(C(C)C)cc2)sn1 | 26 |
| CC(C)c1ccccc1C(c1ccns1)N1CCN(C)CC1 (stereo not given) | 15 |
| Cc1cc(C(c2ccc(C(C)C)cc2)N2CCN(C)CC2)sn1 (stereo not given) | 16 |

Test system: Rattus norvegicus
Test: Hypolipidemic activity was measured as reduction in rat serum triglyceride after oral administration in male Wistar rats at 100 mg / (kg day)
Format: functional
Conditions: not given
Method in brief: as §1

| Compound | Reduction [%] |
| --- | --- |
| Cc1noc(C)c1C(=C1CCN(C)CC1)c1ccc(C(C)C)cc1 | 90 |
| Cc1cc(C(=C2CCN(C)CC2)c2ccc(C(C)C)cc2)sn1 | 96 |
| CN1CCN(C(c2ccc(Cl)cc2)c2ccns2)CC1 (stereo not given) | 41 |
| CC(C)c1ccccc1C(c1ccns1)N1CCN(C)CC1 (stereo not given) | 71 |
| Cc1cc(C(c2ccc(C(C)C)cc2)N2CCN(C)CC2)sn1 (stereo not given) | 85 |

Test system: Rattus norvegicus
Test: Hypolipidemic activity was measured as reduction in rat serum cholesterol after oral administration in male Wistar rats at 50 mg / (kg day)
Format: functional
Conditions: not given
Method in brief: as §1

| Compound | Reduction [%] |
| --- | --- |
| CN1CCN(C(c2ccccc2)c2ccns2)CC1 (stereo not given) | 34 |
| CN1CCN(C(c2ccc(Cl)cc2)c2ccns2)CC1 (stereo not given) | 17 |
| COc1ccccc1C(c1cc(C)ns1)N1CCN(C)CC1 (stereo not given) | 26 |
| Cc1cc(C(c2ccc(C(C)C)cc2)N2CCN(C)CC2)sn1 (stereo not given) | 45 |
| CCCCc1ccc(C(c2cc(C)ns2)N2CCN(C)CC2)cc1 (stereo not given) | 45 |

Test system: Rattus norvegicus
Test: Hypolipidemic activity was measured as reduction in rat serum cholesterol after oral administration in male Wistar rats at 10 mg / (kg day)
Format: functional
Conditions: not given
Method in brief: as §1

| Compound | Reduction [%] |
| --- | --- |
| Cc1noc(C)c1C(=C1CCN(C)CC1)c1ccc(C(C)C)cc1 | 83 |
| Cc1cc(C(=C2CCN(C)CC2)c2ccc(C(C)C)cc2)sn1 | 62 |
| CC(C)c1ccccc1C(c1ccns1)N1CCN(C)CC1 (stereo not given) | 32 |
| Cc1cc(C(c2ccc(C(C)C)cc2)N2CCN(C)CC2)sn1 (stereo not given) | 28 |

Test system: Rattus norvegicus
Test: Hypolipidemic activity was measured as reduction in rat serum cholesterol after oral administration in male Wistar rats at 200 mg / (kg day)
Format: functional
Conditions: not given
Method in brief: as §1

| Compound | Reduction [%] |
| --- | --- |
| CN1CCN(C(c2ccccc2)c2ccns2)CC1 (stereo not given) | 68 |
| CN1CCN(C(c2ccc(Cl)cc2)c2ccns2)CC1 (stereo not given) | 63 |
| COc1ccccc1C(c1cc(C)ns1)N1CCN(C)CC1 (stereo not given) | 75 |
| CCCCc1ccc(C(c2cc(C)ns2)N2CCN(C)CC2)cc1 (stereo not given) | 75 |

Test system: Rattus norvegicus
Test: Hypolipidemic activity was measured as reduction in rat serum triglyceride after oral administration in male Wistar rats at 1 mg / (kg day)
Format: functional
Conditions: not given
Method in brief: as §1

| Compound | Reduction [%] |
| --- | --- |
| Cc1noc(C)c1C(=C1CCN(C)CC1)c1ccc(C(C)C)cc1 | 13 |
| Cc1cc(C(=C2CCN(C)CC2)c2ccc(C(C)C)cc2)sn1 | 3 |

Test system: not listed separately
Test: The therapeutic safety margin (TSM) is the ratio of the minimum lethal dose (mg/kg)to the MED
Format: ADME, organism-based
Conditions: in vivo
Method in brief: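 Young male Wistar rats, eight per group, on cholesterol/cholic acid-supplemented or normal diet; graded oral gavage doses daily for 14 days; vehicle controls (0.5% tragacanth mucilage). Mortalities recorded to give the minimum lethal daily dose. After overnight fasting, serum cholesterol assayed by autoanalyzer. MED is the dose giving a significant (t test) 30% cholesterol fall, from the log dose/response curve. TSM = minimum lethal dose/MED.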

| Compound | therapeutic safety margin (minimum lethal dose / MED) |
| --- | --- |
| Cc1noc(C)c1C(=C1CCN(C)CC1)c1ccc(C(C)C)cc1 | 50 |
| Cc1cc(C(=C2CCN(C)CC2)c2ccc(C(C)C)cc2)sn1 | 5 |
| Cc1cc(C(c2ccc(C(C)C)cc2)N2CCN(C)CC2)sn1 (stereo not given) | 15 |

Test system: Rattus norvegicus
Test: Hypolipidemic activity was measured as reduction in rat serum cholesterol after oral administration in male Wistar rats at 30 mg / (kg day)
Format: functional
Conditions: not given
Method in brief: as §1

| Compound | Reduction [%] |
| --- | --- |
| Cc1noc(C)c1C(=C1CCN(C)CC1)c1ccc(C(C)C)cc1 | 89 |
| Cc1cc(C(=C2CCN(C)CC2)c2ccc(C(C)C)cc2)sn1 | 87 |
| CC(C)c1ccccc1C(c1ccns1)N1CCN(C)CC1 (stereo not given) | 43 |
